This note sets out measurements from ChEMBL document CHEMBL1158766, “Sesquiterpenoids from Saussurea laniceps” (2005).

Assay [1] can be described thus: Inhibition of lipopolysaccharide-induced mouse B cell proliferation assessed as [3H]TdR incorporation at 1 uM.
Assay [2] can be described thus: Inhibition of lipopolysaccharide-induced mouse B cell proliferation assessed as [3H]TdR incorporation at 0.1 uM.
Assay [3] can be described thus: Inhibition of concanavalin A-induced mouse T cell proliferation assessed as [3H]TdR incorporation at 1 uM. It counts as functional. Summed up: (§1)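 Mouse spleen cells (4 × 10^6/well) were stimulated with ConA at 5 µg/mL alongside compound at 1 × 10^-7 to 1 × 10^-4 M, then cultured for 48 h at 37 °C in 5% CO2. [3H]TdR (0.25 µCi/well) was added for the final 6 h, and uptake was read by liquid scintillation counting. Counts are means ± SD from three independent experiments, compared with controls by Student t-test.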

Assay [4] in a line: Inhibition of lipopolysaccharide-induced mouse B cell proliferation assessed as [3H]TdR incorporation at 10 uM.
Assay [5] can be described thus: Inhibition of lipopolysaccharide-induced mouse B cell proliferation assessed as [3H]TdR incorporation at 100 uM.
Assay [6] in a line: Inhibition of concanavalin A-induced mouse T cell proliferation assessed as [3H]TdR incorporation at 100 uM. It counts as functional. In short, it runs like this:
as §1

Assay [7] in a line: Inhibition of concanavalin A-induced mouse T cell proliferation assessed as [3H]TdR incorporation at 0.1 uM. Type of assay: functional. In short, it runs like this:
as §1

The nature of assay [8]: Inhibition of concanavalin A-induced mouse T cell proliferation assessed as [3H]TdR incorporation at 10 uM. It counts as functional. Summed up: as §1

For the molecule `C=C(CO)C(=O)O[C@H]1CC(=C)[C@@H]2C[C@@H](O)C(=C)[C@@H]2[C@H]2OC(=O)[C@@H](C)[C@@H]21`, the Activity in assay [1] was 29800 cpm; in assay [2] it was 24300 cpm; in assay [3] it was 43800 cpm; in assay [4] it was 34900 cpm; in assay [5] it was 30 cpm; in assay [6], 30 cpm. For the same molecule, the Activity in assay [7] was found to be 46300 cpm; in assay [8], 13400 cpm.

Take `C=C1C[C@H](O)C[C@]2(C)CC[C@@](O)(C(=C)CO)C[C@@H]12`: the Activity was determined as 33600 cpm in assay [1]; 36100 cpm in assay [2]; 31500 cpm in assay [3]; 30.8 cpm in assay [4]; 17200 cpm in assay [5]; 12100 cpm in assay [6]. Also, the Activity turned out to be 39800 cpm in assay [7] and 28300 cpm in assay [8].

Consider `C=C(C)C(=O)O[C@H]1CC(=C)[C@@H]2C[C@@H](O)C(=C)[C@@H]2[C@H]2OC(=O)[C@@H](C)[C@@H]21`, for which the Activity in assay [1] was determined as 31100 cpm; in assay [2], 34800 cpm; in assay [3], 36100 cpm; in assay [4], 20600 cpm; in assay [5], 80 cpm; in assay [6] it was 40 cpm. Besides, the results for the Activity in assay [7] and in assay [8] were 33800 cpm and 30600 cpm, respectively.
